According to ChEMBL document CHEMBL1240471, “Synthesis and anticancer activity of chromone-based analogs of lavendustin A” (Eur J Med Chem, 2010):
In brackets after ≈: the same amount, converted by molar mass.

Legend:
Format in all cases: functional, cell-based
A-431 = assay: Growth inhibition of human A431 cells after 72 hrs by SRB assay; conditions: A-431, 72 h
Outline: (§1)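 Cells were seeded at 5 × 10³ cells/well in 96-well plates. Various sample concentrations were added in triplicate, and plates were incubated for 72 h at 37 °C in 5% CO₂. Optical density was read at 520 nm. GI₅₀ was taken as the concentration inhibiting cell growth by 50%.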

SK-OV-3 = assay: Growth inhibition of human SKOV3 cells after 72 hrs by SRB assay; conditions: SK-OV-3, 72 h
A549 = assay: Growth inhibition of human A549 cells after 72 hrs by SRB assay; conditions: A549, 72 h
Outline: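 A-549 cells were seeded at 2 × 10³ cells/well. Various sample concentrations were tested in triplicate over 72 h at 37 °C under 5% CO₂. Absorbance was read at 520 nm. GI₅₀ was assigned as the concentration giving 50% growth inhibition.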

KB = assay: Growth inhibition of human KB cells after 72 hrs by SRB assay; outline: as §1
HCT-15 = assay: Growth inhibition of human HCT15 cells after 72 hrs by SRB assay; conditions: HCT-15, 72 h; outline: as §1
SK-MEL-2 = assay: Growth inhibition of human SK-MEL-2 cells after 72 hrs by SRB assay; conditions: SK-MEL-2, 72 h; outline: as §1

Row | Structure (SMILES) | IC50 (A-431) [µg/mL] | IC50 (SK-OV-3) [µg/mL] | IC50 (A549) [µg/mL] | IC50 (KB) [µg/mL] | IC50 (HCT-15) [µg/mL] | IC50 (SK-MEL-2) [µg/mL]
1 | Cc1cc(=O)c2ccc(O)c(CN(Cc3ccccc3)Cc3ccccc3)c2o1 | 19.5 (≈ 50.6 µM) | 19 (≈ 49.2 µM) | 11.9 (≈ 30.9 µM) | 15.1 (≈ 39.2 µM) | 11.3 (≈ 29.4 µM) | 17.8 (≈ 46.1 µM)
2 | Cc1cc(=O)c2ccc(O)c(CN(CCc3ccccc3)Cc3ccccc3)c2o1 | 18.5 (≈ 46.3 µM) | 21.6 (≈ 54 µM) | 12.3 (≈ 30.9 µM) | 14.5 (≈ 36.3 µM) | 11.7 (≈ 29.3 µM) | 17.4 (≈ 43.5 µM)
3 | COc1ccc(CN(Cc2ccc(OC)cc2)Cc2c(O)ccc3c(=O)cc(C)oc23)cc1 | 38.9 (≈ 87.3 µM) | > 100 | 62.5 (≈ 140 µM) | 17.8 (≈ 39.9 µM) | 53.7 (≈ 121 µM) | 31.6 (≈ 71 µM)
4 | Cc1cc(=O)c2ccc(O)c(CN(CCc3ccccc3)Cc3ccc([N+](=O)[O-])cc3)c2o1 | 61 (≈ 137 µM) | > 100 | 9.92 (≈ 22.3 µM) | 10.8 (≈ 24.4 µM) | 7.68 (≈ 17.3 µM) | 74.1 (≈ 167 µM)
5 | COc1ccc(CN(CCc2ccccc2)Cc2c(O)ccc3c(=O)cc(/C=C/c4ccccc4)oc23)cc1 |  |  | 17.9 (≈ 34.6 µM) | 35 (≈ 67.6 µM) | 49.4 (≈ 95.4 µM) | > 100

Other lines, results leading:

Row | IC50 (A-431) [µg/mL] | IC50 (SK-OV-3) [µg/mL] | IC50 (A549) [µg/mL] | IC50 (KB) [µg/mL] | IC50 (HCT-15) [µg/mL] | IC50 (SK-MEL-2) [µg/mL] | Structure (SMILES)
6 | 44.7 (≈ 108 µM) | 24.5 (≈ 59.1 µM) | 14.1 (≈ 34 µM) | 42.7 (≈ 103 µM) | 10.7 (≈ 25.8 µM) | 78.6 (≈ 189 µM) | COc1ccc(CN(Cc2ccccc2)Cc2c(O)ccc3c(=O)cc(C)oc23)cc1
7 | 25.2 (≈ 58.7 µM) | 65 (≈ 151 µM) | 16.6 (≈ 38.7 µM) | 16.1 (≈ 37.4 µM) | 15.8 (≈ 36.8 µM) | 19.9 (≈ 46.4 µM) | COc1ccc(CCN(Cc2ccccc2)Cc2c(O)ccc3c(=O)cc(C)oc23)cc1
8 | > 100 | 41.7 (≈ 90.7 µM) | 26.1 (≈ 56.8 µM) | 24.3 (≈ 53 µM) | 31.5 (≈ 68.5 µM) | 21.9 (≈ 47.6 µM) | COc1ccc(CCN(Cc2ccccc2)Cc2c(O)ccc3c(=O)cc(C)oc23)cc1OC
9 | 41.9 (≈ 119 µM) | 57.5 (≈ 163 µM) | 38.7 (≈ 110 µM) | 47.4 (≈ 134 µM) | 22.4 (≈ 63.5 µM) | 60.3 (≈ 171 µM) | CCN(Cc1ccc(OC)cc1)Cc1c(O)ccc2c(=O)cc(C)oc12
10 | > 100 | > 100 | 24.5 (≈ 53.1 µM) | 24.4 (≈ 53 µM) | 28.6 (≈ 62.1 µM) | > 100 | COc1ccc(CN(Cc2ccc([N+](=O)[O-])cc2)Cc2c(O)ccc3c(=O)cc(C)oc23)cc1
11 | 16.4 (≈ 35.2 µM) | > 100 | 6.01 (≈ 12.9 µM) | 17.6 (≈ 37.8 µM) | 6.89 (≈ 14.8 µM) | > 100 | COc1ccc(CN(Cc2ccc3ccccc3c2)Cc2c(O)ccc3c(=O)cc(C)oc23)cc1
12 | > 100 | > 100 | 32.7 (≈ 96.8 µM) | 32.6 (≈ 96.6 µM) | 43.2 (≈ 128 µM) | 57.5 (≈ 171 µM) | CCN(CCc1ccccc1)Cc1c(O)ccc2c(=O)cc(C)oc12
